Test results as given in ChEMBL document CHEMBL1139495, “Retro hydrazino-azapeptoids as peptidomimetics of proteasome inhibitors” (J Med Chem, 2005).
Where a SMILES comes first, the peptide text is derived from it. [ ]: non-standard residue; d: D form. Nle = CCCC[C@H](N)C(=O)O

Biological target: not listed separately
Experiment: Inhibitory concentration against peptidyl-glutamyl peptide hydrolase activity
Conditions: not given

Row | IC50 | SMILES
1 | 45 µM | CCCC[C@@H](C=O)NC(=O)[C@H](CC(C)C)NC(=O)[C@H](CC(C)C)NC(C)=O (Ac-Leu-Leu-[Nle]-aldehyde)

System: Proteasome
Experiment: Inhibitory concentration against 20S proteasome chymotrypsin-like activity
Type: subcellular
Conditions: not given

Row | SMILES | IC50
2 | CC(C)CN(CC(=O)N(Cc1cccnc1)NC(=O)OCc1ccccc1)/N=C/c1cccc(B(O)O)c1 | 350 µM
3 | CC(C)CN(NC(=O)OCc1ccccc1)C(=O)CN(Cc1cccnc1)/N=C/c1cccc(B(O)O)c1 | > 1000 µM
4 | CC(C)CN(CC(=O)N(CC(C)C)NC(=O)OCc1ccccc1)/N=C/c1cccc(B(O)O)c1 | 91 µM
5 | CC(C)CN(CC(=O)NN(Cc1ccccc1)c1cnccn1)NC(=O)CBr | > 1000 µM
6 | CC(C)CN(NC(=O)OCc1ccccc1)C(=O)CN(Cc1ccccc1)/N=C/c1cccc(B(O)O)c1 | 53 µM
7 | CC(C)CN(NC(=O)OCc1ccccc1)C(=O)CN(Cc1ccccc1)/N=C/c1ccc(B(O)O)cc1 | > 1000 µM
8 | CC(C)CN(CC(=O)N(Cc1ccccc1)NC(=O)OCc1ccccc1)/N=C/c1cccc(B(O)O)c1 | > 1000 µM
9 | CC(C)CN(NC(=O)OCc1ccccc1)C(=O)CN(Cc1ccccc1)NCc1cccc(Br)c1 | > 1000 µM
10 | CC(C)CN(CC(=O)NN(Cc1ccccc1)c1cnccn1)/N=C/c1cccc(B(O)O)c1 | > 1000 µM
11 | CC(C)CN(NC(=O)OCc1ccccc1)C(=O)CN(Cc1ccccc1)/N=C/c1ccccc1B(O)O | > 1000 µM
12 | CC(C)CN(NC(=O)CN(Cc1ccccc1)/N=C/c1cccc(B(O)O)c1)c1cnccn1 | 500 µM
13 | CC(C)CN(CC(=O)N(Cc1ccccc1)NC(=O)OCc1ccccc1)/N=C/c1ccccc1B(O)O | > 1000 µM

The next lines start with the values.

Row | IC50 | SMILES
14 | > 1000 µM | CC(C)CN(CC(=O)N(CC(C)C)NC(=O)OCc1ccccc1)NC(=O)CNNC(=O)CBr
15 | > 1000 µM | CC(C)CN(CC(=O)N(CC(C)C)NC(=O)OCc1ccccc1)NC(=O)CBr
16 | > 1000 µM | CC(C)CN(NC(=O)OCc1ccccc1)C(=O)CN(Cc1ccccc1)NC(=O)CBr
17 | > 1000 µM | CC(C)CN(NC(=O)CN(Cc1ccccc1)NC(=O)CBr)C(=O)OCc1ccccc1
18 | > 1000 µM | CC(C)CN(CC(=O)N(CC(C)C)NCC(=O)OCc1ccccc1)NC(=O)CBr
19 | 50 µM | CC(C)CN(CC(=O)N(CC(C)C)NC(=O)OCc1ccccc1)/N=C/c1ccccc1B(O)O

System: Proteasome
Experiment: Inhibitory effect on 20S proteasome chymotrypsin-like activity
Type: subcellular
Conditions: not given

Row | IC50 | SMILES
20 | 15 µM | CCCC[C@@H](C=O)NC(=O)[C@H](CC(C)C)NC(=O)[C@H](CC(C)C)NC(C)=O (Ac-Leu-Leu-[Nle]-aldehyde)

Biological target: T1, Calpain-1 catalytic subunit (Homo sapiens, UniProt P07384)
T1 sequence (P07384 whole entry): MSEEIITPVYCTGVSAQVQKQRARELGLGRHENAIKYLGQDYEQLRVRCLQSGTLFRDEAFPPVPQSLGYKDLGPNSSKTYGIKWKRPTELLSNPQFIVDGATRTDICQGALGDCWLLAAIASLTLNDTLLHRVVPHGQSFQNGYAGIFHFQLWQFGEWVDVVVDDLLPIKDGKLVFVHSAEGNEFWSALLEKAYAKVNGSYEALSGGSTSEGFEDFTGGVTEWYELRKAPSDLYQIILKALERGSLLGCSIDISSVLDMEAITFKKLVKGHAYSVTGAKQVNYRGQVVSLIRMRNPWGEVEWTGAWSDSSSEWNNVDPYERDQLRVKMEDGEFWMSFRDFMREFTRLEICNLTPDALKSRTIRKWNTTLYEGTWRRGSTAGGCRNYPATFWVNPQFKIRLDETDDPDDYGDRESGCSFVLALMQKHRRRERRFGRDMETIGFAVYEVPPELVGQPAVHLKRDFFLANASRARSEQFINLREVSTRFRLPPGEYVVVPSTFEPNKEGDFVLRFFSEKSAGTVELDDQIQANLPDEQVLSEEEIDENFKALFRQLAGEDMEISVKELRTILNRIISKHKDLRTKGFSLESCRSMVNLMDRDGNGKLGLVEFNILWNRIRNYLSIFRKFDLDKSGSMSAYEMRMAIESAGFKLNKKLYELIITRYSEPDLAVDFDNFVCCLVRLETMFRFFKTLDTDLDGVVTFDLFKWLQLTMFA
Experiment: Inhibitory concentration against Calpain I activity
Conditions: not given

Row | IC50 | SMILES
21 | 1 µM | CCCC[C@@H](C=O)NC(=O)[C@H](CC(C)C)NC(=O)[C@H](CC(C)C)NC(C)=O (Ac-Leu-Leu-[Nle]-aldehyde)
22 | > 1000 µM | CC(C)CN(NC(=O)OCc1ccccc1)C(=O)CN(Cc1ccccc1)/N=C/c1cccc(B(O)O)c1
23 | > 1000 µM | CC(C)CN(CC(=O)N(CC(C)C)NC(=O)OCc1ccccc1)/N=C/c1ccccc1B(O)O

Biological target: Cathepsin B (Homo sapiens, UniProt P07858)
Experiment: (§1) Inhibitory concentration against Cathepsin B activity
Type: functional
Conditions: not given

Row | IC50 | SMILES
24 | > 1000 µM | CC(C)CN(NC(=O)OCc1ccccc1)C(=O)CN(Cc1ccccc1)/N=C/c1cccc(B(O)O)c1
25 | > 1000 µM | CC(C)CN(CC(=O)N(CC(C)C)NC(=O)OCc1ccccc1)/N=C/c1ccccc1B(O)O

System: L1210
Experiment: Inhibitory concentration of the compound was determined against L1210 cells
Type: functional, cell-based
Conditions: Mus musculus
Method in brief: (§2)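 MTT read-out on cultured cells (murine leukemia L1210, melanoma B16, normal melanocyte Mel-A), scoring growth inhibition as either a cytostatic or a cytotoxic effect.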

Row | SMILES | IC50
26 | CC(C)CN(CC(=O)N(Cc1cccnc1)NC(=O)OCc1ccccc1)/N=C/c1cccc(B(O)O)c1 | 41.6 µM
27 | CC(C)CN(NC(=O)OCc1ccccc1)C(=O)CN(Cc1cccnc1)/N=C/c1cccc(B(O)O)c1 | 75 µM
28 | CC(C)CN(CC(=O)N(CC(C)C)NC(=O)OCc1ccccc1)/N=C/c1cccc(B(O)O)c1 | 21.2 µM
29 | CCCC[C@@H](C=O)NC(=O)[C@H](CC(C)C)NC(=O)[C@H](CC(C)C)NC(C)=O (Ac-Leu-Leu-[Nle]-aldehyde) | 3 µM
30 | CC(C)CN(CC(=O)NN(Cc1ccccc1)c1cnccn1)NC(=O)CBr | 24.1 µM
31 | CC(C)CN(NC(=O)OCc1ccccc1)C(=O)CN(Cc1ccccc1)/N=C/c1cccc(B(O)O)c1 | 16.2 µM
32 | CC(C)CN(NC(=O)OCc1ccccc1)C(=O)CN(Cc1ccccc1)/N=C/c1ccc(B(O)O)cc1 | 14.7 µM
33 | CC(C)CN(CC(=O)N(Cc1ccccc1)NC(=O)OCc1ccccc1)/N=C/c1cccc(B(O)O)c1 | 16.9 µM
34 | CC(C)CN(NC(=O)OCc1ccccc1)C(=O)CN(Cc1ccccc1)NCc1cccc(Br)c1 | 30 µM
35 | CC(C)CN(CC(=O)NN(Cc1ccccc1)c1cnccn1)/N=C/c1cccc(B(O)O)c1 | > 80 µM
36 | CC(C)CN(NC(=O)OCc1ccccc1)C(=O)CN(Cc1ccccc1)/N=C/c1ccccc1B(O)O | 27.9 µM
37 | CC(C)CN(NC(=O)CN(Cc1ccccc1)/N=C/c1cccc(B(O)O)c1)c1cnccn1 | > 80 µM
38 | CC(C)CN(CC(=O)N(Cc1ccccc1)NC(=O)OCc1ccccc1)/N=C/c1ccccc1B(O)O | 18.4 µM

Results, then the compound that gave them:

Row | IC50 | SMILES
39 | 7.6 µM | CC(C)CN(CC(=O)N(CC(C)C)NC(=O)OCc1ccccc1)NC(=O)CNNC(=O)CBr
40 | 6.5 µM | CC(C)CN(CC(=O)N(CC(C)C)NC(=O)OCc1ccccc1)NC(=O)CBr
41 | 1.3 µM | CC(C)CN(NC(=O)OCc1ccccc1)C(=O)CN(Cc1ccccc1)NC(=O)CBr
42 | 0.6 µM | CC(C)CN(NC(=O)CN(Cc1ccccc1)NC(=O)CBr)C(=O)OCc1ccccc1
43 | 5 µM | CC(C)CN(CC(=O)N(CC(C)C)NCC(=O)OCc1ccccc1)NC(=O)CBr
44 | 16.2 µM | CC(C)CN(CC(=O)N(CC(C)C)NC(=O)OCc1ccccc1)/N=C/c1ccccc1B(O)O

System: B16
Experiment: Inhibitory concentration of the compound was determined against melanoma B16 cells
Type: functional, cell-based
Conditions: Mus musculus
Method in brief: as §2

Row | SMILES | IC50
45 | CC(C)CN(CC(=O)N(Cc1cccnc1)NC(=O)OCc1ccccc1)/N=C/c1cccc(B(O)O)c1 | 21.1 µM
46 | CC(C)CN(NC(=O)OCc1ccccc1)C(=O)CN(Cc1cccnc1)/N=C/c1cccc(B(O)O)c1 | 74.9 µM
47 | CC(C)CN(CC(=O)N(CC(C)C)NC(=O)OCc1ccccc1)/N=C/c1cccc(B(O)O)c1 | 53.9 µM
48 | CCCC[C@@H](C=O)NC(=O)[C@H](CC(C)C)NC(=O)[C@H](CC(C)C)NC(C)=O (Ac-Leu-Leu-[Nle]-aldehyde) | 14.5 µM
49 | CC(C)CN(CC(=O)NN(Cc1ccccc1)c1cnccn1)NC(=O)CBr | 11.4 µM
50 | CC(C)CN(NC(=O)OCc1ccccc1)C(=O)CN(Cc1ccccc1)/N=C/c1cccc(B(O)O)c1 | 20.4 µM
51 | CC(C)CN(NC(=O)OCc1ccccc1)C(=O)CN(Cc1ccccc1)/N=C/c1ccc(B(O)O)cc1 | 32.6 µM
52 | CC(C)CN(CC(=O)N(Cc1ccccc1)NC(=O)OCc1ccccc1)/N=C/c1cccc(B(O)O)c1 | 20.5 µM
53 | CC(C)CN(NC(=O)OCc1ccccc1)C(=O)CN(Cc1ccccc1)NCc1cccc(Br)c1 | > 80 µM
54 | CC(C)CN(CC(=O)NN(Cc1ccccc1)c1cnccn1)/N=C/c1cccc(B(O)O)c1 | > 80 µM
55 | CC(C)CN(NC(=O)OCc1ccccc1)C(=O)CN(Cc1ccccc1)/N=C/c1ccccc1B(O)O | 65.5 µM
56 | CC(C)CN(NC(=O)CN(Cc1ccccc1)/N=C/c1cccc(B(O)O)c1)c1cnccn1 | > 80 µM
57 | CC(C)CN(CC(=O)N(Cc1ccccc1)NC(=O)OCc1ccccc1)/N=C/c1ccccc1B(O)O | 33.5 µM

Second part, the compound after the results:

Row | IC50 | SMILES
58 | 2.5 µM | CC(C)CN(CC(=O)N(CC(C)C)NC(=O)OCc1ccccc1)NC(=O)CNNC(=O)CBr
59 | 1.3 µM | CC(C)CN(CC(=O)N(CC(C)C)NC(=O)OCc1ccccc1)NC(=O)CBr
60 | 1.4 µM | CC(C)CN(NC(=O)OCc1ccccc1)C(=O)CN(Cc1ccccc1)NC(=O)CBr
61 | 0.7 µM | CC(C)CN(NC(=O)CN(Cc1ccccc1)NC(=O)CBr)C(=O)OCc1ccccc1
62 | 2.2 µM | CC(C)CN(CC(=O)N(CC(C)C)NCC(=O)OCc1ccccc1)NC(=O)CBr
63 | 26.3 µM | CC(C)CN(CC(=O)N(CC(C)C)NC(=O)OCc1ccccc1)/N=C/c1ccccc1B(O)O

System: not listed separately
Experiment: as §1
Conditions: not given

Row | IC50 | SMILES
64 | 12 µM | CCCC[C@@H](C=O)NC(=O)[C@H](CC(C)C)NC(=O)[C@H](CC(C)C)NC(C)=O (Ac-Leu-Leu-[Nle]-aldehyde)

System: Mel-A (Mus musculus)
Experiment: Inhibitory concentration of the compound was determined against melanocyte Mel-A cells
Conditions: not given

Row | SMILES | IC50
65 | CC(C)CN(CC(=O)N(Cc1cccnc1)NC(=O)OCc1ccccc1)/N=C/c1cccc(B(O)O)c1 | 40.3 µM
66 | CC(C)CN(NC(=O)OCc1ccccc1)C(=O)CN(Cc1cccnc1)/N=C/c1cccc(B(O)O)c1 | 60.9 µM
67 | CC(C)CN(CC(=O)NN(Cc1ccccc1)c1cnccn1)NC(=O)CBr | 14.8 µM
68 | CC(C)CN(NC(=O)OCc1ccccc1)C(=O)CN(Cc1ccccc1)/N=C/c1cccc(B(O)O)c1 | 18.4 µM
69 | CC(C)CN(NC(=O)OCc1ccccc1)C(=O)CN(Cc1ccccc1)/N=C/c1ccc(B(O)O)cc1 | 39.3 µM
70 | CC(C)CN(CC(=O)N(Cc1ccccc1)NC(=O)OCc1ccccc1)/N=C/c1cccc(B(O)O)c1 | 19.9 µM
71 | CC(C)CN(CC(=O)NN(Cc1ccccc1)c1cnccn1)/N=C/c1cccc(B(O)O)c1 | 33.7 µM
72 | CC(C)CN(NC(=O)OCc1ccccc1)C(=O)CN(Cc1ccccc1)/N=C/c1ccccc1B(O)O | 45.1 µM
73 | CC(C)CN(NC(=O)CN(Cc1ccccc1)/N=C/c1cccc(B(O)O)c1)c1cnccn1 | 16.3 µM
74 | CC(C)CN(CC(=O)N(Cc1ccccc1)NC(=O)OCc1ccccc1)/N=C/c1ccccc1B(O)O | 25.1 µM

Now from value to compound:

Row | IC50 | SMILES
75 | 2.3 µM | CC(C)CN(CC(=O)N(CC(C)C)NC(=O)OCc1ccccc1)NC(=O)CNNC(=O)CBr
76 | 3.3 µM | CC(C)CN(CC(=O)N(CC(C)C)NC(=O)OCc1ccccc1)NC(=O)CBr
77 | 1.8 µM | CC(C)CN(NC(=O)OCc1ccccc1)C(=O)CN(Cc1ccccc1)NC(=O)CBr
78 | 4.5 µM | CC(C)CN(CC(=O)N(CC(C)C)NCC(=O)OCc1ccccc1)NC(=O)CBr
79 | 17.3 µM | CC(C)CN(CC(=O)N(CC(C)C)NC(=O)OCc1ccccc1)/N=C/c1ccccc1B(O)O
